ChEMBL document CHEMBL1130118, “A novel radioiodination reagent for protein radiopharmaceuticals with L-lysine as a plasma-stable metabolizable linkage to liberate m-iodohippuric acid after lysosomal proteolysis” (J Med Chem, 1997)

Tests used:
Type in all cases: ADME, organism-based
[1] = system: Mus musculus; experiment: The biodistribution time for compound radioactivity after concomitant administration of [131 I ]L-HML-NGA and compound in mice. It is expressed as percent injected dose per gram of blood tissue after 30 minutes; conditions: in vivo, 0.5 h
Procedure, shortened: (§1)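 Six-week-old male ddY mice received an intravenous injection of a 1:1 mix of the 131I- and 125I-labelled galactosyl-neoglycoalbumin conjugates, each diluted to 90 µg/mL protein in 0.1 M PBS pH 6.0, at 9 µg radioiodinated NGA per mouse. Groups of five were killed at 5, 15 and 30 min, 1 and 3 h. Organs were excised, weighed and well-counted, giving %ID/organ (blood %ID/g) as mean (SD).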

[2] = system: Mus musculus; experiment: The biodistribution time for compound radioactivity after concomitant administration of [131 I ]L-HML-NGA and compound in mice. It is expressed as percent injected dose per gram of blood tissue after 3 hours; conditions: in vivo; procedure, shortened: as §1
[3] = system: Mus musculus; experiment: The biodistribution time for compound radioactivity after concomitant administration of [[131 I ]L-HML-NGA and compound in mice. It is expressed as percent injected dose per kidney after 15 minutes; conditions: in vivo, 0.25 h; procedure, shortened: as §1
[4] = system: Mus musculus; experiment: The biodistribution time for compound radioactivity after concomitant administration of [131 I ]L-HML-NGA and compound in mice. It is expressed as percent injected dose per neck after 3 hours; conditions: in vivo; procedure, shortened: as §1
[5] = Cumulative radioactivity exerted by compound in the feces at 24 hour postinjection of [131 I ]L-HML-NGA and compound.; conditions: in vivo
Procedure, shortened: (§2)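 Mice received one i.v. co-injection of the dual-isotope NGA mixture, 9 µg of each radioiodinated protein, and were housed in metabolic cages for 24 h. Cumulative urine and feces were collected and counted. Values are % injected dose, mean (SD) of five animals, with a Student's paired t-test between the two co-administered conjugates.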

[6] = system: Mus musculus; experiment: The biodistribution time for compound radioactivity after concomitant administration of [131 I ]L-HML-NGA and compound in mice. It is expressed as percent injected dose per intestine after 1 hour; conditions: in vivo; procedure, shortened: as §1
[7] = system: Mus musculus; experiment: The biodistribution time for compound radioactivity after concomitant administration of [131 I ]L-HML-NGA and compound in mice. It is expressed as percent injected dose per stomach after 3 hours; conditions: in vivo; procedure, shortened: as §1
[8] = system: Mus musculus; experiment: The biodistribution time for compound radioactivity after concomitant administration of [131 I ]L-HML-NGA and compound in mice. It is expressed as percent injected dose per stomach after 5 minutes; conditions: in vivo; procedure, shortened: as §1
[9] = Cumulative radioactivity exerted by compound in the urine at 24 hour postinjection of [131 I ]L-HML-NGA and compound; conditions: in vivo; procedure, shortened: as §2
[10] = system: Mus musculus; experiment: The biodistribution time for compound radioactivity after concomitant administration of [131 I ]L-HML-NGA and compound in mice. It is expressed as percent injected dose per liver after 15 minutes; conditions: in vivo, 0.25 h; procedure, shortened: as §1
[11] = system: Mus musculus; experiment: The biodistribution time for compound radioactivity after concomitant administration of [131 I ]L-HML-NGA and compound in mice. It is expressed as percent injected dose per liver after 30 minutes; conditions: in vivo, 0.5 h; procedure, shortened: as §1
[12] = system: Mus musculus; experiment: The biodistribution time for compound radioactivity after concomitant administration of [[131 I ]L-HML-NGA and compound in mice. It is expressed as percent injected dose per kidney after 1 hour; conditions: in vivo; procedure, shortened: as §1
[13] = system: Mus musculus; experiment: The biodistribution time for compound radioactivity after concomitant administration of [131 I ]L-HML-NGA and compound in mice. It is expressed as percent injected dose per gram of blood tissue after 5 minutes; conditions: in vivo; procedure, shortened: as §1
[14] = system: Mus musculus; experiment: The biodistribution time for compound radioactivity after concomitant administration of [[131 I ]L-HML-NGA and compound in mice. It is expressed as percent injected dose per kidney after 30 minutes; conditions: in vivo, 0.5 h; procedure, shortened: as §1
[15] = system: Mus musculus; experiment: The biodistribution time for compound radioactivity after concomitant administration of [131 I ]L-HML-NGA and compound in mice. It is expressed as percent injected dose per neck after 15 minutes; conditions: in vivo, 0.25 h; procedure, shortened: as §1
[16] = system: Mus musculus; experiment: The biodistribution time for compound radioactivity after concomitant administration of [131 I ]L-HML-NGA and compound in mice. It is expressed as percent injected dose per intestine after 15 minutes; conditions: in vivo, 0.25 h; procedure, shortened: as §1
[17] = system: Mus musculus; experiment: The biodistribution time for compound radioactivity after concomitant administration of [131 I ]L-HML-NGA and compound in mice. It is expressed as percent injected dose per neck after 5 minutes; conditions: in vivo; procedure, shortened: as §1
[18] = system: Mus musculus; experiment: The biodistribution time for compound radioactivity after concomitant administration of [131 I ]L-HML-NGA and compound in mice. It is expressed as percent injected dose per intestine after 3 hours; conditions: in vivo; procedure, shortened: as §1
[19] = system: Mus musculus; experiment: The biodistribution time for compound radioactivity after concomitant administration of [[131 I ]L-HML-NGA and compound in mice. It is expressed as percent injected dose per kidney after 5 minutes; conditions: in vivo; procedure, shortened: as §1
[20] = system: Mus musculus; experiment: The biodistribution time for compound radioactivity after concomitant administration of [131 I ]L-HML-NGA and compound in mice. It is expressed as percent injected dose per neck after 1 hour; conditions: in vivo; procedure, shortened: as §1
[21] = system: Mus musculus; experiment: The biodistribution time for compound radioactivity after concomitant administration of [131 I ]L-HML-NGA and compound in mice. It is expressed as percent injected dose per stomach after 15 minutes; conditions: in vivo, 0.25 h; procedure, shortened: as §1
[22] = system: Mus musculus; experiment: The biodistribution time for compound radioactivity after concomitant administration of [[131 I ]L-HML-NGA and compound in mice. It is expressed as percent injected dose per kidney after 3 hours; conditions: in vivo; procedure, shortened: as §1
[23] = system: Mus musculus; experiment: The biodistribution time for compound radioactivity after concomitant administration of [131 I ]L-HML-NGA and compound in mice. It is expressed as percent injected dose per stomach after 30 minutes; conditions: in vivo, 0.5 h; procedure, shortened: as §1
[24] = system: Mus musculus; experiment: The biodistribution time for compound radioactivity after concomitant administration of [131 I ]L-HML-NGA and [compound in mice. It is expressed as percent injected dose per stomach after 1 hour; conditions: in vivo; procedure, shortened: as §1
[25] = system: Mus musculus; experiment: The biodistribution time for compound radioactivity after concomitant administration of [131 I ]L-HML-NGA and compound in mice. It is expressed as percent injected dose per liver after 1 hour; conditions: in vivo; procedure, shortened: as §1
[26] = system: Mus musculus; experiment: The biodistribution time for compound radioactivity after concomitant administration of [131 I ]L-HML-NGA and compound in mice. It is expressed as percent injected dose per gram of blood tissue after 1 hour; conditions: in vivo; procedure, shortened: as §1
[27] = system: Mus musculus; experiment: The biodistribution time for compound radioactivity after concomitant administration of [131 I ]L-HML-NGA and compound in mice. It is expressed as percent injected dose per liver after 3 hours; conditions: in vivo; procedure, shortened: as §1
[28] = system: Mus musculus; experiment: The biodistribution time for compound radioactivity after concomitant administration of [131 I ]L-HML-NGA and compound in mice. It is expressed as percent injected dose per gram of blood tissue after 15 minutes; conditions: in vivo, 0.25 h; procedure, shortened: as §1
[29] = system: Mus musculus; experiment: The biodistribution time for compound radioactivity after concomitant administration of [131 I ]L-HML-NGA and compound in mice. It is expressed as percent injected dose per neck after 30 minutes; conditions: in vivo, 0.5 h; procedure, shortened: as §1
[30] = system: Mus musculus; experiment: The biodistribution time for compound radioactivity after concomitant administration of [131 I ]L-HML-NGA and compound in mice. It is expressed as percent injected dose per liver after 5 minutes; conditions: in vivo; procedure, shortened: as §1
[31] = system: Mus musculus; experiment: The biodistribution time for compound radioactivity after concomitant administration of [131 I ]L-HML-NGA and compound in mice. It is expressed as percent injected dose per intestine after 30 minutes; conditions: in vivo, 0.5 h; procedure, shortened: as §1
[32] = system: Mus musculus; experiment: The biodistribution time for compound radioactivity after concomitant administration of [131 I ]L-HML-NGA and compound in mice. It is expressed as percent injected dose per intestine after 5 minutes; conditions: in vivo; procedure, shortened: as §1

Radioactivity [1]: 1.11%
Radioactivity [2]: 0.34%
Radioactivity [3]: 2.97%
Radioactivity [4]: 0.04%
Radioactivity [5]: 40.97%
Radioactivity [6]: 34.28%
Radioactivity [7]: 1.09%
Radioactivity [8]: 0.24%
Radioactivity [9]: 39.1%
Radioactivity [10]: 66.9%
Radioactivity [11]: 27.49%
Radioactivity [12]: 0.72%
Radioactivity [13]: 1.15%
Radioactivity [14]: 1.73%
Radioactivity [15]: 0.2%
Radioactivity [16]: 5.11%
Radioactivity [17]: 0.15%
Radioactivity [18]: 40.82%
Radioactivity [19]: 1.26%
Radioactivity [20]: 0.11%
Radioactivity [21]: 0.65%
Radioactivity [22]: 0.34%
Radioactivity [23]: 2%
Radioactivity [24]: 1.4%
Radioactivity [25]: 12.6%
Radioactivity [26]: 0.54%
Radioactivity [27]: 3.62%
Radioactivity [28]: 1.78%
Radioactivity [29]: 0.18%
Radioactivity [30]: 93.14%
Radioactivity [31]: 21.6%
Radioactivity [32]: 1.14%
Structure (SMILES): N[C@@H](CS)C(=O)SC1CC(=O)N(CCCC[C@@H](NC(=O)CNC(=O)c2cccc([125I])c2)C(=O)O)C1=O (some centres not stated)
